Two compounds from ChEMBL document CHEMBL3091454, “Improved Cav2.2 Channel Inhibitors through a gem-Dimethylsulfone Bioisostere Replacement of a Labile Sulfonamide” (ACS Med Chem Lett, 2013) can be followed below.

Data set [1] in a line: Fraction unbound in 100% rat plasma. The class given is ADME, cell-free. An outline of the steps:
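Unbound fraction measured in 100% rat plasma.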

Data set [2] can be described thus: Clearance in rat at 3 mg/kg, po and 1 mg/kg, iv. The class given is ADME, organism-based. As to conditions: in vivo. A digest of the protocol: (§1)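 Rats dosed 3 mg/kg orally and 1 mg/kg intravenously; PK parameters derived from whole-blood concentrations. Normalized oral AUC given in μM·h·kg/mg, clearance in mL/min/kg, plus half-life and oral bioavailability.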

The target in a further data set is Cytochrome P450 3A4 (Homo sapiens, UniProt P08684). In words: Inhibition of CYP3A4 (unknown origin). It is filed as ADME.
The target of the next data set is MDR1 (ABCB1) (Homo sapiens, UniProt P08183). Put plainly: Activity at human MDR1 expressed in MDCK2 cells assessed as apparent permeability by LC/MS/MS analysis. It is filed as ADME, cell-based, MDCK-II. As to conditions: MDCK-MDR1.
In data set [3] the test system is Rattus norvegicus. In words: Normalized AUC in rat whole blood at 3 mg/kg, po. As to conditions: in vivo. On the set-up: dose 3 mg/kg, route oral. It is filed as ADME, organism-based. An outline of the steps: as §1
The target in data set [4] is T1, Nuclear receptor subfamily 1 group I member 2 (Homo sapiens, UniProt O75469).
T1 sequence (O75469 whole entry): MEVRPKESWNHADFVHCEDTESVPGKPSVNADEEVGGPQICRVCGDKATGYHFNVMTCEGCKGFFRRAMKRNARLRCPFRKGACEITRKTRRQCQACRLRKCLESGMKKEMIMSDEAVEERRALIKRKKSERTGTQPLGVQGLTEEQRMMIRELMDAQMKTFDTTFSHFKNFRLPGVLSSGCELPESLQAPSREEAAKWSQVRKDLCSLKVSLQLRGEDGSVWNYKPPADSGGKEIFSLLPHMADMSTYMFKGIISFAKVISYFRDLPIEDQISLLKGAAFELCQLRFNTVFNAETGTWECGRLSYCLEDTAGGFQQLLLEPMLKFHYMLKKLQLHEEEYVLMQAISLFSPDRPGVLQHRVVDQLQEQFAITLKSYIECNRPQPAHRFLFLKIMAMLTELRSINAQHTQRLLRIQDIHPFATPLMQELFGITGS
Put plainly: Activation of PXR (unknown origin).

Data set [5] can be described thus: Metabolic stability in human liver microsomes assessed as compound remaining at 10 uM after 1 hr in presence of NADPH. It is filed as ADME. As to conditions: read-out: Stability. A digest of the protocol:
(§2)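 Liver microsomes (rat or human) incubated with compound and NADPH for 1 h; percent of parent remaining. Table footnote gives 10 μM compound, 1 mM NADPH, 1 mg/mL protein; text gives 1 μM substrate, 1 mg/mL protein.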
A general note: Microsomes from liver hold many membrane-bound enzymes, among them those of drug oxidation.

Data set [6] deals with Rattus norvegicus. In words: Antinociceptive activity in rat inflammatory pain model assessed as reversal of CFA-induced mechanical allodynia at 30 mg/kg, po after 1 hr. The class given is functional. An outline of the steps: (§3)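 Rats given intraplantar complete Freund's adjuvant in the hind paws to induce inflammatory pain; mechanical allodynia assessed 1 and 3 h after a single oral dose. Percent reversal per rat calculated as (postdose − predose)/(preinjury − predose), averaged over n = 6 rats.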

The nature of data set [7]: Oral bioavailability in rat at 3 mg/kg. The class given is ADME, organism-based. As to conditions: in vivo. A digest of the protocol: as §1
The test system of data set [8] is Rattus norvegicus. Put plainly: Antinociceptive activity in rat inflammatory pain model assessed as reversal of CFA-induced mechanical allodynia at 10 mg/kg, po after 3 hrs. It is filed as functional. An outline of the steps:
as §3

The nature of data set [9]: Metabolic stability in rat liver microsomes assessed as compound remaining at 10 uM after 1 hr in presence of NADPH. It is filed as ADME. As to conditions: read-out: Stability. A digest of the protocol:
as §2

Data set [10] has as its system Rattus norvegicus. In words: Antinociceptive activity in rat inflammatory pain model assessed as reversal of CFA-induced mechanical allodynia at 10 mg/kg, po after 1 hr. The class given is functional. A digest of the protocol:
as §3

Data set [11] relates to Rattus norvegicus. Put plainly: Antinociceptive activity in rat inflammatory pain model assessed as reversal of CFA-induced mechanical allodynia at 30 mg/kg, po after 3 hrs. It is filed as functional. An outline of the steps:
as §3

The target in data set [12] is Voltage-dependent N-type calcium channel subunit alpha-1B (Homo sapiens, UniProt Q00975). Put plainly: Inhibition of Cav2.2-mediated calcium influx in HEK cells by FLIPR assay. It is filed as cell-based, HEK293. An outline of the steps: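 Cav2.2 calcium-influx FLIPR assay; compounds screened for percent inhibition at single concentration, active ones titrated for IC50; values averaged over n ≥ 3.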

A short description of data set [13]: Half life in rat at 3 mg/kg, po and 1 mg/kg, iv. The class given is ADME, organism-based. As to conditions: in vivo. A digest of the protocol: as §1

Bounds are passed on as bounds.

Chain of MDR1 (ABCB1) (P08183 whole entry): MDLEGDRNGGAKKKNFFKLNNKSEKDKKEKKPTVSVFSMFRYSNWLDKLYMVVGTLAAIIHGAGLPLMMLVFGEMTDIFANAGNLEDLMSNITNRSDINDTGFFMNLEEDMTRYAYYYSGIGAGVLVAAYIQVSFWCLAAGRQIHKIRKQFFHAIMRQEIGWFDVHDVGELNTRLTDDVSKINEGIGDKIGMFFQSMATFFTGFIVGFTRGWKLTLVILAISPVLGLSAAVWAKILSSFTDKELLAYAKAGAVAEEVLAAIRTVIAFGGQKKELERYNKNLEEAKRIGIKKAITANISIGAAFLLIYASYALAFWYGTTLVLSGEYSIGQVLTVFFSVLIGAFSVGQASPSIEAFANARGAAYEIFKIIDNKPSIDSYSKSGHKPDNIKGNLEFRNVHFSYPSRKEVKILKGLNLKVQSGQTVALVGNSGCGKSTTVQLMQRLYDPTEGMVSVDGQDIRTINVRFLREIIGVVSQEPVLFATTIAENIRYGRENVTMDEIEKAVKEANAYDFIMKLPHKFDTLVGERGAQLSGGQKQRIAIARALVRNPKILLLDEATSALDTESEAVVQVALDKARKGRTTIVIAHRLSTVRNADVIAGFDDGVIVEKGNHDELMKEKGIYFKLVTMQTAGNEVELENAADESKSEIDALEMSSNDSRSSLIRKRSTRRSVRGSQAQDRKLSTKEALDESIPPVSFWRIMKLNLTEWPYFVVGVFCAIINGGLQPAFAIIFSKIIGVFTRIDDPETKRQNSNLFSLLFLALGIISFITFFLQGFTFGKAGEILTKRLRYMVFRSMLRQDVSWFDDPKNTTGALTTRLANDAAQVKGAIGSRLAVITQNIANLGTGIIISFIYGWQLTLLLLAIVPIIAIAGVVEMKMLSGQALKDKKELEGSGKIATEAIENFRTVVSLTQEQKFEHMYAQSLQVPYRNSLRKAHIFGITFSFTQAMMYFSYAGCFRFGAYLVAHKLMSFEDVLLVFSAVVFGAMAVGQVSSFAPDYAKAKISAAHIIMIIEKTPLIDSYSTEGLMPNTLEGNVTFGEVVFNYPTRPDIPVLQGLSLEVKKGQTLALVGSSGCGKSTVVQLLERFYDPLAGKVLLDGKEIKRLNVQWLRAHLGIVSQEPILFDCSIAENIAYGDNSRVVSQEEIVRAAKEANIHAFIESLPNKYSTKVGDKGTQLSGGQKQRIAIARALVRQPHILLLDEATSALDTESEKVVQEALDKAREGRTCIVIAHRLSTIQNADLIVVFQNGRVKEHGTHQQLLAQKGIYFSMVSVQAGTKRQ
Chain of Voltage-dependent N-type calcium channel subunit alpha-1B (Q00975 whole entry): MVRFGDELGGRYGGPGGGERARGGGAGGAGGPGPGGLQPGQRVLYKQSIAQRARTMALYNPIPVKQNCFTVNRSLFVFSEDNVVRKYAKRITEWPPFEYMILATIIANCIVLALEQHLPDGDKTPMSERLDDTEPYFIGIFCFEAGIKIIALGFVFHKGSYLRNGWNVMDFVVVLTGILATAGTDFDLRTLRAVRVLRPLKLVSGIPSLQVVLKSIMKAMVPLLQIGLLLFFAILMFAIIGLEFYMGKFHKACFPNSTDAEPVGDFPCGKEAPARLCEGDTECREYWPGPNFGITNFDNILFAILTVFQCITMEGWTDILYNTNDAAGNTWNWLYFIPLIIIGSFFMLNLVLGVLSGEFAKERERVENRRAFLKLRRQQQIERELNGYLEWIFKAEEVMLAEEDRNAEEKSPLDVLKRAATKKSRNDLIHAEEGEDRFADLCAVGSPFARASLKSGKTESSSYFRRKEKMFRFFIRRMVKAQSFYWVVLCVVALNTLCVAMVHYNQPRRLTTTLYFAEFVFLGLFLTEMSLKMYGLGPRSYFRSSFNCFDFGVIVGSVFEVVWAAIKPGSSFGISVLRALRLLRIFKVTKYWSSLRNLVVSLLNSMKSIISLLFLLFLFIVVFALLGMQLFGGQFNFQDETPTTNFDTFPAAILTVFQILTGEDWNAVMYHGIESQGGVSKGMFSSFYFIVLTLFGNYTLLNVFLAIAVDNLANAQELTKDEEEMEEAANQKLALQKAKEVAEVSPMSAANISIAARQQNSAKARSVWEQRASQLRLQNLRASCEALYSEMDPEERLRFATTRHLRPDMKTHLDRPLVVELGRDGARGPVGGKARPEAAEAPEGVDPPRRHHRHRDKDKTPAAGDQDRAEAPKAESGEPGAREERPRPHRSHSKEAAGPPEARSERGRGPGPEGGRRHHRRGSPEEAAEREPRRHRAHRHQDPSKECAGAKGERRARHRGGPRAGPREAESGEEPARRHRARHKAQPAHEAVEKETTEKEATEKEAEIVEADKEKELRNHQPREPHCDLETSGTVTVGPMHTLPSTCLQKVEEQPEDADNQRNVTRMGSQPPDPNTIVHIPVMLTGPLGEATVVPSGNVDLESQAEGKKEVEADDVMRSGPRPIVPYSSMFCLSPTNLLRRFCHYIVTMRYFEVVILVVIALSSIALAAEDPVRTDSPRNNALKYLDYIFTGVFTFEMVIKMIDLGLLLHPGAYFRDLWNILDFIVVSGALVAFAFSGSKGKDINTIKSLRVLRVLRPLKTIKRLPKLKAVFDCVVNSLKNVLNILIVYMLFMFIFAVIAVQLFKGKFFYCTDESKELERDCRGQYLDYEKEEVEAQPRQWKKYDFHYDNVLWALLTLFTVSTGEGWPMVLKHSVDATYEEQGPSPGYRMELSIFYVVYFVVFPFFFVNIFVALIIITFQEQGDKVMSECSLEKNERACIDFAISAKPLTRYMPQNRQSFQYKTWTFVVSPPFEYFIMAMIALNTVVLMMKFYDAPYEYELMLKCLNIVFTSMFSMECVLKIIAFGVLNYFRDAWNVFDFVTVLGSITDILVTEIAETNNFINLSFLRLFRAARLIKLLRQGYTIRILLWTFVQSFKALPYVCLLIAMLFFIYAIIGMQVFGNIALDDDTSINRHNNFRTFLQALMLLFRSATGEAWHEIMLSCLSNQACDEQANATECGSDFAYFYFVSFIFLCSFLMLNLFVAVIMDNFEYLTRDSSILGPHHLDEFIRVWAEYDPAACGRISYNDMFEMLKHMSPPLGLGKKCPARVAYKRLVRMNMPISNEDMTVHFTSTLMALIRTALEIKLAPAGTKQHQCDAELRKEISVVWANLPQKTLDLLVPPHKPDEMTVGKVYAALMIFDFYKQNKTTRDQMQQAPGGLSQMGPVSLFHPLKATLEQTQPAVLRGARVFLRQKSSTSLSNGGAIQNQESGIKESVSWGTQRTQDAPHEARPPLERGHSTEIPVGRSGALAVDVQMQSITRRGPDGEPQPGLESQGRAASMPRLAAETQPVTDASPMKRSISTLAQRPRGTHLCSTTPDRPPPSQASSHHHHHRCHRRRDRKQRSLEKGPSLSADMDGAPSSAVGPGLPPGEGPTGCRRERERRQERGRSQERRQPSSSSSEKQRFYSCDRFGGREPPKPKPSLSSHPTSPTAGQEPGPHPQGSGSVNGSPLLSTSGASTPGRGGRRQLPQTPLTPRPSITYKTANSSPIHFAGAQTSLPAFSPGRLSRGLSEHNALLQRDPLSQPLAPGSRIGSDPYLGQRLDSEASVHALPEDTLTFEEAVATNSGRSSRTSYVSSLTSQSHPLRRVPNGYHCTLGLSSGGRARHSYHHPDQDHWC
Chain of Cytochrome P450 3A4 (P08684 whole entry): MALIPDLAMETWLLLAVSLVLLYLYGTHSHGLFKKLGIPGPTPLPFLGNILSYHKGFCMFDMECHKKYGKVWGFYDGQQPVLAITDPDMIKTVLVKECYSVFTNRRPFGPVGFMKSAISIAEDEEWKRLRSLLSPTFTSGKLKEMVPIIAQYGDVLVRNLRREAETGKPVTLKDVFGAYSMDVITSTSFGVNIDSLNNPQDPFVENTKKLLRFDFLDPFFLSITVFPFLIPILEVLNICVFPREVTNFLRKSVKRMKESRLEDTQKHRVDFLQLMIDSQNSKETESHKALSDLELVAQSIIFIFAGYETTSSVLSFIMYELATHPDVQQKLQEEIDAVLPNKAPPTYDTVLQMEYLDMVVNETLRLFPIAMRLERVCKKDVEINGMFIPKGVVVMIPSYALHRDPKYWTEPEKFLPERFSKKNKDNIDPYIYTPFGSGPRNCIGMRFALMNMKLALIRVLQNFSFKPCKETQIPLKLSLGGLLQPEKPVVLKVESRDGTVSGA

By fraction unbound is commonly meant the share of the substance not bound to proteins or other matrix. Low readings indicate little free substance, high ones much free substance. As a reminder, the IC50 is the point on the concentration scale where inhibition reaches its midpoint. One may read the Papp as the rate of passage across a membrane or cell layer, normalised by area and donor concentration. By EC50 is commonly meant the concentration giving half of the maximal effect. Read a high EC50 as lower potency in that assay. The term bioavailability denotes the share of a dose that reaches the circulation, judged against a reference dose that is usually intravenous. Lower therefore signals poor availability. As for `CC(C)(C1CCN(C(=O)c2cc(F)ccc2S(C)(=O)=O)CC1)S(=O)(=O)c1cccc(C(F)(F)F)c1`, in [1], the fraction unbound amounted to 0.068. The compound further displayed a clearance in data set [2] of 29 mL/min/kg. Moreover, the IC50 against Cytochrome P450 3A4 stood at 10000 nM; in data set [12], 510 nM. For the same compound, the Papp at MDR1 (ABCB1) is 35 ×10⁻⁶ cm/s. In addition, in the data set with Rattus norvegicus [3], the AUC/dose is 0.27 µM·kg·h/mg. In data set [4], this compound yielded a concentration giving a half-maximal response (EC50) of 2500 nM. The remaining at 1 h, 10 µM in data set [5] turned out to be 64%; in data set [9] it was 68%. Besides, the Efficacy in the data set on Rattus norvegicus [6] amounted to 57%; with Rattus norvegicus [8] it was 49%; in the data set with Rattus norvegicus [10] it was 36%; in the data set with Rattus norvegicus [11], 54%. Further, in data set [7], the bioavailability was 24%.
One may read the half-life as the time in which the quantity being followed falls by half. Low values mean rapid decline, high ones slow decline. Regarding `CC(C)(C1CCN(C(=O)c2ccc(S(C)(=O)=O)cc2OC(F)(F)F)CC1)S(=O)(=O)c1cccc(C(F)(F)F)c1`, the free fraction (fraction unbound) in [1] was found to be 0.013. In data set [2], this compound showed a clearance of 27 mL/min/kg. In addition, the Papp at MDR1 (ABCB1) was found to be 35 ×10⁻⁶ cm/s. Further, the AUC/dose in the data set on Rattus norvegicus [3] came out at 0.97 µM·kg·h/mg. Moreover, the concentration for a half-maximal effect (EC50) in [4] is > 30000 nM. Also, the remaining at 1 h, 10 µM came out at 62% in data set [5] and 73% in data set [9]. The compound also gave a half-life in data set [13] of 2.3 h. The bioavailability in data set [7] worked out at 95%. Also, the Efficacy in the data set with Rattus norvegicus [8] was 30%; with Rattus norvegicus [10], 21%. In addition, the IC50 in data set [12] worked out at 92 nM.
